Columns and labels:
NCI-H226 = assay: Antitumor activity against human NCI-H226 cells; format: functional
Method in brief: (§1)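 Tested in the NCI in vitro disease-oriented tumor cell screen, up to a top concentration of 100 µM. Read-outs: IC50 is the molar concentration giving 50% growth inhibition, TGI the concentration giving total growth inhibition, and LC50 the concentration giving 50% net cell death.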

SK-OV-3 = assay: Antitumor activity against human SKOV3 cells; format: functional; settings: for CC50: read-out: Log LC50 (the source's name) (converted); for TGI: read-out: Log TGI (converted)
Method in brief: (§2)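 Tested in the NCI in vitro disease-oriented human tumor cell screen. The endpoints are IC50 (molar concentration giving 50% growth inhibition), TGI (total growth inhibition) and LC50 (50% net cell death). The maximal concentration tested was 100 μM. Subpanel values are means of several individual cell lines.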

Hs-578T = assay: Antitumor activity against human HS578T cells; format: functional; settings: for GI50 / CC50 / TGI: Homo sapiens, Hs-578T; for CC50: read-out: Log LC50 (the source's name) (converted); for TGI: read-out: Log TGI (converted); method in brief: as §2
MDA-MB-231 = assay: Antitumor activity against human MDA-MB-231 cells; format: functional; settings: for CC50: read-out: Log LC50 (the source's name) (converted); for TGI: read-out: Log TGI (converted); method in brief: as §2
[1] = Antitumor activity against human NCI/ADR RES cells; format: functional; method in brief: as §1
Malme-3M = assay: Antitumor activity against human MALME-3M cells; format: functional; method in brief: as §1
SF-268 [2] = assay: Antitumor activity against human SF268 cells at 100 uM relative to control; format: functional
Method in brief: (§3)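 NCI three-cell-line one-dose primary anticancer prescreen at 100 µM. Growth is expressed as % of untreated control cells, with the control taken as 100%.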

CCRF-CEM = assay: Antitumor activity against human CCRF-CEM cells; format: functional; method in brief: as §1
NCI-H460 [3] = assay: Antitumor activity against human NCI-H460 cells at 100 uM relative to control; format: functional; method in brief: as §3
NCI [4] = assay: Antitumor activity against human NCI CNS cancer cell line panel; format: functional, cell-based; method in brief: as §2
ACHN = assay: Antitumor activity against human ACHN cells; format: functional; method in brief: as §1
SF-268 [5] = assay: Antitumor activity against human SF268 cells; format: functional; settings: for CC50: read-out: Log LC50 (the source's name) (converted); for TGI: read-out: Log TGI (converted); method in brief: as §2
MCF7 [6] = assay: Antitumor activity against human MCF7 cells at 100 uM relative to control; format: functional; method in brief: as §3
MDA-MB-435 = assay: Antitumor activity against human MDA-MB-435 cells; format: functional; settings: for CC50: read-out: Log LC50 (the source's name) (converted); for TGI: read-out: Log TGI (converted); method in brief: as §2
CAKI-1 = assay: Antitumor activity against human CAKI1 cells; format: functional; settings: for CC50: read-out: Log LC50 (the source's name) (converted); for TGI: read-out: Log TGI (converted); method in brief: as §2
NCI [7] = assay: Antitumor activity against human NCI breast cancer cell line panel; format: functional, cell-based; method in brief: as §2
SN12C = assay: Antitumor activity against human SN12C cells; format: functional; method in brief: as §1
NCI-H522 = assay: Antitumor activity against human NCI-H522 cells; format: functional; method in brief: as §1
HCC 2998 = assay: Antitumor activity against human HCC2998 cells; format: functional; method in brief: as §1
RXF 393 = assay: Antitumor activity against human RXF393 cells; format: functional; method in brief: as §1
A498 = assay: Antitumor activity against human A498 cells; format: functional; method in brief: as §1
MOLT-4 = assay: Antitumor activity against human MOLT4 cells; format: functional; method in brief: as §1
RPMI-8226 = assay: Antitumor activity against human RPMI8226 cells; format: functional; settings: for CC50: read-out: Log LC50 (the source's name) (converted); for TGI: read-out: Log TGI (converted); method in brief: as §2
HT-29 = assay: Antitumor activity against human HT29 cells; format: functional; method in brief: as §1
NCI [8] = assay: Antitumor activity against NCI human melanoma cell line panel; format: functional, cell-based; method in brief: as §2
A549 = assay: Antitumor activity against human A549 cells; format: functional; settings: for CC50: read-out: Log LC50 (the source's name) (converted); for TGI: read-out: Log TGI (converted); method in brief: as §2
COLO 205 = assay: Antitumor activity against human COLO 205 cells; format: functional; settings: for CC50: read-out: Log LC50 (the source's name) (converted); for TGI: read-out: Log TGI (converted); method in brief: as §2
UACC-62 = assay: Antitumor activity against human UACC62 cells; format: functional; settings: for CC50: read-out: Log LC50 (the source's name) (converted); for TGI: read-out: Log TGI (converted)
Method in brief: (§4)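 NCI in vitro disease-oriented tumour cell line screen. Read-outs are IC50 (molar concentration giving 50% growth inhibition), TGI (molar concentration giving total inhibition of net growth) and LC50 (molar concentration giving 50% net cell death). The maximal concentration tested was 100 μM.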

NCI [9] = assay: Antitumor activity against human NCI prostate cancer cell line panel; format: functional, cell-based; method in brief: as §2
HCT-15 = assay: Antitumor activity against human HCT15 cells; format: functional; settings: for CC50: read-out: Log LC50 (the source's name) (converted); for TGI: read-out: Log TGI (converted); method in brief: as §2
MCF7 [10] = assay: Antitumor activity against human MCF7 cells at 50 uM relative to control; format: functional
Method in brief: (§5)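 Tested in the NCI three-cell-line one-dose primary anticancer prescreen. The read-out is growth as % of untreated control cells (100%) at 50 μM.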

NCI-H460 [11] = assay: Antitumor activity against human NCI-H460 cells at 50 uM relative to control; format: functional; method in brief: as §5
SR = assay: Antitumor activity against human SR cells; format: functional; method in brief: as §4
SF-268 [12] = assay: Antitumor activity against human SF268 cells at 50 uM relative to control; format: functional; method in brief: as §5
[13] = read-out: Log LC50 (the source's name) (converted)
[14] = read-out: LC50 (the source's name)

## CN(/N=N/c1nc(OCc2ccccc2)c2nc[nH]c2n1)C(=O)N(C)/N=N/c1nc(OCc2ccccc2)c2nc[nH]c2n1
NCI-H226
  GI50: 38.9 µM
NCI-H226; [13]
  CC50: > 100 µM
NCI-H226; read-out: Log TGI (converted)
  TGI: > 100 µM
SK-OV-3
  GI50: 41.7 µM
  CC50: > 100 µM
  TGI: > 100 µM
Hs-578T
  pKP: >4
  GI50: 25.1 µM
  CC50: > 100 µM
  TGI: 85.1 µM
MDA-MB-231
  GI50: 40.7 µM
  CC50: > 100 µM
  TGI: > 100 µM
[1]
  GI50: 46.8 µM
[1]; [13]
  CC50: > 100 µM
[1]; read-out: Log TGI (converted)
  TGI: > 100 µM
Malme-3M
  GI50: 40.7 µM
Malme-3M; [13]
  CC50: > 100 µM
Malme-3M; read-out: Log TGI (converted)
  TGI: > 100 µM
SF-268 [2]
  Activity: 46%
CCRF-CEM
  GI50: 50.1 µM
CCRF-CEM; [13]
  CC50: > 100 µM
CCRF-CEM; read-out: Log TGI (converted)
  TGI: > 100 µM
NCI-H460 [3]
  Activity: 58%
NCI [4]
  IC50: 55 µM
  TGI: > 100 µM
ACHN
  GI50: 31.6 µM
ACHN; [13]
  CC50: > 100 µM
ACHN; read-out: Log TGI (converted)
  TGI: > 100 µM
SF-268 [5]
  GI50: 47.9 µM
  CC50: > 100 µM
  TGI: > 100 µM
MCF7 [6]
  Activity: 74%
MDA-MB-435
  GI50: 49 µM
  CC50: > 100 µM
  TGI: > 100 µM
CAKI-1
  GI50: 17 µM
  CC50: > 100 µM
  TGI: 63.1 µM
NCI [7]
  IC50: 39 µM
  TGI: > 100 µM
SN12C
  GI50: 56.2 µM
SN12C; [13]
  CC50: > 100 µM
SN12C; read-out: Log TGI (converted)
  TGI: > 100 µM
NCI-H522
  GI50: 39.8 µM
NCI-H522; [13]
  CC50: > 100 µM
NCI-H522; read-out: Log TGI (converted)
  TGI: > 100 µM
HCC 2998
  GI50: 19.5 µM
HCC 2998; [13]
  CC50: > 100 µM
HCC 2998; read-out: Log TGI (converted)
  TGI: 81.3 µM
RXF 393
  GI50: 79.4 µM
RXF 393; [13]
  CC50: > 100 µM
RXF 393; read-out: Log TGI (converted)
  TGI: > 100 µM
A498
  GI50: 19.5 µM
A498; [13]
  CC50: > 100 µM
A498; read-out: Log TGI (converted)
  TGI: 53.7 µM
MOLT-4
  GI50: 53.7 µM
MOLT-4; [13]
  CC50: > 100 µM
MOLT-4; read-out: Log TGI (converted)
  TGI: > 100 µM
RPMI-8226
  GI50: 38 µM
  CC50: > 100 µM
  TGI: > 100 µM
HT-29
  GI50: 60.3 µM
HT-29; [13]
  CC50: > 100 µM
HT-29; read-out: Log TGI (converted)
  TGI: > 100 µM
NCI [8]
  IC50: 47 µM
  TGI: 93 µM
A549
  CC50: > 100 µM
  TGI: > 100 µM
COLO 205
  GI50: 37.2 µM
  CC50: > 100 µM
  TGI: > 100 µM
UACC-62
  GI50: 30.9 µM
  CC50: > 100 µM
  TGI: > 100 µM
NCI [9]
  IC50: 40 µM
  TGI: > 100 µM
HCT-15
  GI50: 35.5 µM
  CC50: > 100 µM
  TGI: > 100 µM

## CN(/N=N/c1nc(OCc2ccccc2)c2nc[nH]c2n1)C(=O)Oc1ccc([N+](=O)[O-])cc1
SK-OV-3
  GI50: 10.5 µM
  CC50: > 50.1 µM
  TGI: 28.8 µM
Hs-578T
  GI50: 8.71 µM
  CC50: > 50.1 µM
  TGI: 29.5 µM
MDA-MB-231
  GI50: 5.75 µM
  CC50: > 50.1 µM
  TGI: 18.6 µM
MCF7 [10]
  Activity: 1%
NCI [4]
  IC50: 9 µM
  TGI: 30 µM
NCI [4]; [14]
  CC50: 47 µM
SF-268 [5]
  GI50: 9.33 µM
  CC50: > 50.1 µM
  TGI: 29.5 µM
NCI-H460 [11]
  Activity: 0%
MDA-MB-435
  GI50: 12.3 µM
  CC50: > 50.1 µM
  TGI: 39.8 µM
CAKI-1
  GI50: 11 µM
  CC50: > 50.1 µM
  TGI: 35.5 µM
NCI [7]
  IC50: 10 µM
  TGI: 30 µM
NCI [7]; [14]
  CC50: 50 µM
SR
  GI50: 26.3 µM
SR; [13]
  CC50: > 50.1 µM
SR; read-out: Log TGI (converted)
  TGI: > 50.1 µM
RPMI-8226
  GI50: 9.12 µM
  CC50: > 50.1 µM
  TGI: > 50.1 µM
NCI [8]
  IC50: 8 µM
  TGI: 23 µM
NCI [8]; [14]
  CC50: 40 µM
A549
  GI50: 12 µM
  CC50: 50.1 µM
  TGI: 31.6 µM
COLO 205
  GI50: 10.2 µM
  CC50: > 50.1 µM
  TGI: 29.5 µM
SF-268 [12]
  Activity: 4%
UACC-62
  GI50: 7.59 µM
  CC50: 30.9 µM
  TGI: 15.1 µM
NCI [9]
  IC50: 10 µM
  TGI: 23 µM
NCI [9]; [14]
  CC50: 46 µM
HCT-15
  GI50: 8.91 µM
  CC50: 44.7 µM
  TGI: 20 µM

From ChEMBL document CHEMBL1149311, “Synthesis and antitumor activity of methyltriazene prodrugs simultaneously releasing DNA-methylating agents and the antiresistance drug O(6)-benzylguanine” (J Med Chem, 2004)
